The results in this text go back to ChEMBL document CHEMBL1629588, “Ambuic acid inhibits the biosynthesis of cyclic peptide quormones in gram-positive bacteria” (Antimicrob Agents Chemother, 2009).

Test [1] concerns Listeria innocua. In words: Inhibition of quormone LsrD826 biosynthesis in Listeria innocua ATCC 33090T at 100 uM by LC/MS analysis. The format is functional, organism-based. The gist of the method:
(§1)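 L. innocua ATCC 33090T overnight culture (25 µl) grown 15 h in 5 ml chemically defined medium. Filtered supernatant loaded on C18 cartridge, washed with 10% acetonitrile/0.1% TFA, eluted with 60% acetonitrile/0.1% TFA. Eluate analysed by LC/MS monitoring m/z 699 (LsrD698) and m/z 827 (LsrD826).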

The subject of test [2] is Staphylococcus aureus. In words: Inhibition of hemolysin production in Staphylococcus aureus 12600T assessed as decrease in hemolytic zone on sheep blood agar at 5 to 20 mM upto 48 hrs […]. Format: functional, organism-based. The gist of the method:
(§2)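 Inhibitor in 50% acetonitrile (5 µl) spotted on sheep blood agar and dried. Plate incubated at 37°C; hemolytic clearance zone around colonies observed and photographed at 16, 24 and 48 h.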

Test [3] deals with Enterococcus faecalis. The test is described as follows: Inhibition of gelatinase production in Enterococcus faecalis OG1RF at <1 mM after 5 hrs. The format is functional. The gist of the method:
(§3)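 E. faecalis OG1RF overnight culture (3 µl) inoculated into 0.5 ml THB with sample, grown 5 h at 37°C. Growth read as OD660. Supernatant (25 µl, after 9,100 x g spin) mixed with 0.5 ml azocoll suspension, 4 h at 170 rpm, centrifuged, gelatinase read as OD540. Duplicate experiments, mean ± SD.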

In test [4] the test system is Enterococcus faecalis. In words: Inhibition of GBAP biosynthesis in Enterococcus faecalis OU510 harboring pQU2200 and pQU2301 assessed as proteolytic processing of Hexahistidine-tagged FsrD after 5 hrs by Western blot analysis. Format: functional, organism-based. The method in brief:
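OU510 carrying pQU2200 (FsrB') and pQU2301 (His6-tagged FsrD) inoculated (6 µl overnight culture) into 1.0 ml THB with inhibitor at various concentrations. Nisin added at 2 h to induce, cells harvested 3 h later. Cells boiled in SDS-PAGE sample buffer; extracts analysed by Western blot with anti-His-tag antibody. Supernatant GBAP activity read by OU510 gelatinase induction.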

Test [5] deals with Staphylococcus aureus. In words: Inhibition of quormone AIP-I biosynthesis in Staphylococcus aureus 12600T at 50 uM by LC/MS analysis. The format is functional, organism-based. The method in brief: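 S. aureus 12600T overnight culture (20 µl) inoculated into 2 ml TSB-YE, grown 15 h. Filtered (0.22 µm) supernatant (40 µl) analysed by C18 LC/ESI-TOF MS, 20–40% acetonitrile in 0.05% TFA, 0.2 ml/min, 30°C. Extracted ion chromatogram at m/z 961–962.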

For test [6], the system named is Staphylococcus aureus. The test is described as follows: Inhibition of agr quorom sensing in Staphylococcus aureus 8325-4 harboring pSB2035 assessed as […] at 50 to 200 uM after 7 hrs by GFP fluorescence reporter gene assay.
In test [7] the test system is Enterococcus faecalis. The test is described as follows: Antimicrobial activity against Enterococcus faecalis OG1RF assessed as growth inhibition at <1 mM after 5 hrs. The format is functional. The gist of the method: as §3
In test [8] the test system is Listeria innocua. The test is described as follows: Inhibition of quormone LsrD698 biosynthesis in Listeria innocua ATCC 33090T at 100 uM by LC/MS analysis. Format: functional, organism-based. The gist of the method: as §1
Test [9] concerns Staphylococcus aureus. In words: Inhibition of hemolysin production in Staphylococcus aureus 12600T assessed as decrease in hemolytic zone on sheep blood agar at 20 mM after 16 to 48 hrs […]. Format: functional, organism-based. The following applies: TDE = time-dependent effect. The method in brief: as §2
Test [10] has as its system Staphylococcus aureus. The test is described as follows: Inhibition of agr quorom sensing in Staphylococcus aureus 8325-4 harboring pSB2035 assessed as […] at 50 to 200 uM after 7 hrs by GFP assay. Format: functional, organism-based. The method in brief: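 S. aureus 8325-4(pSB2035) washed and serially subcultured (1/20 twice, 2 h each), then diluted 1/50 into 200 µl medium with inhibitor, shaken 7 h. OD620 read; cells washed twice in PBS, GFP fluorescence read (ex 490/em 525 nm). Triplicate, mean ± SD. Quenching control: 200 µM added to washed untreated cells, fluorescence followed 15 min.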

Test [11] deals with Staphylococcus aureus. In words: Inhibition of hemolysin production in Staphylococcus aureus 12600T assessed as decrease in hemolytic zone on sheep blood agar at 10 mM after 16 to 48 hrs […]. Format: functional, organism-based. The following applies: TDE = time-dependent effect. The method in brief: as §2
In test [12] the test system is Enterococcus faecalis. The test is described as follows: Inhibition of gelatinase production in Enterococcus faecalis OG1RF after 5 hrs. Format: functional. The method in brief: as §3
In test [13] the test system is Staphylococcus aureus. In words: Inhibition of hemolysin production in Staphylococcus aureus 12600T assessed as decrease in hemolytic zone on sheep blood agar at 5 mM after 16 to 48 hrs […]. The format is functional, organism-based. The following applies: TDE = time-dependent effect. The method in brief: as §2
The subject of test [14] is Enterococcus faecalis. The test is described as follows: Inhibition of gelatinase production in GBAP-negative Enterococcus faecalis OU510 at 100 uM after 5 hrs in presence of GBAP. The format is functional, organism-based. The gist of the method:
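Overnight E. faecalis OU510 (3 µl) grown 5 h in 0.5 ml THB containing 100 µM inhibitor plus synthetic GBAP at various concentrations. Supernatant gelatinase measured by azocoll assay (OD540), growth by OD660. Duplicate experiments; gelatinase/growth ratio computed per experiment and averaged.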

The structures appear in SMILES notation. pIC50: −log10 of the molar value. The source made the active and inactive calls. The calls are words filed in the database; no cut-off is given here.

For the molecule `CCCCC/C=C/C1=C(CO)[C@H](O)[C@H]2O[C@@]2(C/C=C(\C)C(=O)O)C1=O` [AMBUIC ACID], the inhibition entry with Listeria innocua [1], in the test with Enterococcus faecalis [4], in the test with Staphylococcus aureus [5], in the test with Staphylococcus aureus [6], in the test on Listeria innocua [8] and in the test on Staphylococcus aureus [10] was “Active” throughout. The inhibition result with Staphylococcus aureus [2] is “Dose-dependent effect”; in the test on Staphylococcus aureus [9], “tde”; in the test with Staphylococcus aureus [11], “tde”; with Staphylococcus aureus [13], “tde”. Moreover, the outcome with Enterococcus faecalis [3] was Active. The result with Enterococcus faecalis [7] was inactive. The pIC50 with Enterococcus faecalis [12] was 5.00. Besides, in the test with Enterococcus faecalis [14], the inhibition result was “inactive”.
